Among the data in ChEMBL document CHEMBL1795208 (J Med Chem, 2011) are IC50 values, retold here.

Common to all, as to type: functional, cell-based
The test system of assay [1] is SK-BR-3. Nature of the assay: Antiproliferative activity against human SKBR3 cells expressing HER2 after 72 hrs by MTS/PMS assay. The conditions noted are these: SK-BR-3, 72 h. The essentials:
(§1)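 Cells kept in Advanced DMEM/F12 (1:1) with non-essential amino acids, 2 mM L-glutamine, penicillin, streptomycin and 10% FBS at 37 °C, 5% CO2. Seeded at 2000/well, attached overnight. Compound added in DMSO across a concentration range (1% DMSO final) for 72 h. Viable cells read by MTS/PMS and normalized to 1% DMSO controls (100%). IC50 taken from separate triplicate experiments.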

The subject of assay [2] is MCF7. The assay can be described thus: Antiproliferative activity against human MCF7 cells expressing estrogen receptor after 72 hrs by MTS/PMS assay. The conditions noted are these: MCF7, 72 h. Summed up:
as §1

A short description of assay [3]: Antiproliferative activity against human androgen-independent PC3MM2 cells after 72 hrs by MTS/PMS assay. The conditions noted are these: PC3MM2, 72 h. Summed up: as §1
Assay [4] is described as follows: Antiproliferative activity against human androgen-dependent LNCaP-LN3 cells after 72 hrs by MTS/PMS assay. The conditions noted are these: LNCaP-LN3, 72 h. Summed up:
as §1

Where only a bound is given, the exact number is not on record here.

In the case of `COc1cccc(-c2cc(C(=O)Nc3cc4ccc(OCC(O)CO)c(C)c4oc3=O)ccc2OC)c1` (configuration not stated), the results for the IC50 in assay [1], in assay [2] and in assay [3] were greater than 50 µM, greater than 50 µM and 0.19 µM, respectively.

For the molecule `COc1cccc(-c2cc(C(=O)Nc3cc4cc(OC)c(OC(=O)N(C)C)c(C)c4oc3=O)ccc2OC)c1`, the IC50 stood at 6.17 µM in assay [1], 34.4 µM in assay [2], 12.8 µM in assay [4] and 4.04 µM in assay [3].

As to `COc1cccc(-c2cc(C(=O)Nc3cc4cc(OC)c(O[C@@H]5OC[C@@H](O)[C@H]5O)c(C)c4oc3=O)ccc2OC)c1`, the 50% inhibitory concentration (IC50) came out at 9.45 µM in assay [1], 3.37 µM in assay [2], 4.72 µM in assay [4] and 9.56 µM in assay [3].

On to `CNC(=O)Oc1c(OC)cc2cc(NC(=O)c3ccc(OC)c(-c4cccc(OC)c4)c3)c(=O)oc2c1C`, for which the IC50 in assay [1] turned out to be 1.53 µM; in assay [2] it was 7.78 µM; in assay [4] it was 4.77 µM; in assay [3] it was 3.13 µM.

On to `COc1cccc(-c2cc(C(=O)Nc3cc4ccc(OS(=O)(=O)c5ccc(C)cc5)c(OC)c4oc3=O)ccc2OC)c1`, for which the IC50 was greater than 100 µM in assay [1], greater than 100 µM in assay [2] and 0.11 µM in assay [4].

Turning to `COc1cc2cc(NC(=O)c3ccc(OC(C)=O)c(CC=C(C)C)c3)c(=O)oc2c(C)c1OC1CCN(C)CC1`, the values for the IC50 in assay [1], in assay [2] and in assay [3] were 0.42 µM, 0.58 µM and 1.41 µM, respectively.

In the case of `COc1cccc(-c2cc(C(=O)Nc3cc4ccc(O[C@@H]5C[C@H](O)CCO5)c(C)c4oc3=O)ccc2OC)c1`, the concentration for half-maximal inhibition (IC50) in assay [1] worked out at 9.28 µM; in assay [2], 11.2 µM; in assay [4], 8.56 µM.

For the molecule `COc1cc2cc(NC(=O)c3ccc(O)c(CC=C(C)C)c3)c(=O)oc2c(C)c1OCCCN(C)C`, the 50% inhibitory concentration (IC50) in assay [1] was 0.39 µM; in assay [2], 0.8 µM; in assay [3], 1.38 µM.

For the molecule `CO[C@@H]1[C@@H](O)[C@@H](O)[C@H](Oc2ccc3cc(NC(=O)c4ccc(O)c(CC=C(C)C)c4)c(=O)oc3c2C)OC1(C)C`, the IC50 in assay [1] was 0.5 µM. That is a sub-micromolar value.

As for `CC(=O)Oc1ccc(C(=O)Nc2cc3ccc(OCCCN(C)C)c(C)c3oc2=O)cc1CC=C(C)C`, the 50% inhibitory concentration (IC50) in assay [3] stood at 1.42 µM.

With `CO[C@@H]1[C@@H](OC(N)=O)[C@@H](O)[C@H](Oc2ccc3cc(NC(=O)c4ccc(O)c(CC=C(C)C)c4)c(=O)oc3c2C)OC1(C)C`, it took 7.5 µM to reach half-maximal inhibition in assay [1] (IC50).

On to `COc1cccc(-c2cc(C(=O)Nc3cc4cc(OC)c(OS(C)(=O)=O)c(C)c4oc3=O)ccc2OC)c1`, for which the IC50 in assay [1], in assay [2] and in assay [4] was greater than 100 µM each time.

With `Cc1c(OCCCN(C)C)ccc2cc(NC(=O)c3cc4ccccc4[nH]3)c(=O)oc12`, the IC50 in assay [1] turned out to be 1.13 µM; in assay [2] it was 5.23 µM; in assay [3], 13.7 µM.

Consider `COc1cccc(-c2cc(C(=O)Nc3cc4ccc(OS(C)(=O)=O)c(OC)c4oc3=O)ccc2OC)c1`, for which the IC50 was greater than 100 µM in assay [1], greater than 100 µM in assay [2] and 0.87 µM in assay [4].

Regarding `COc1c(OC2CCN(C)CC2)ccc2cc(NC(=O)c3ccc(O)c(CC=C(C)C)c3)c(=O)oc12`, the half-maximal inhibitory concentration (IC50) is 0.92 µM in assay [1], 1.54 µM in assay [2] and 3.53 µM in assay [3].

With `COc1cccc(-c2cc(C(=O)Nc3cc4ccc(OC5OC(C)(C)[C@H](OC)[C@@H](O)[C@H]5O)c(C)c4oc3=O)ccc2OC)c1` (some centres not stated), the half-inhibitory concentration (IC50) in assay [1] is 7.5 µM; in assay [2], 18.7 µM.

On to `COc1cccc(-c2cc(C(=O)Nc3cc4ccc(O[C@H]5OCC[C@H]5O)c(C)c4oc3=O)ccc2OC)c1`, for which the IC50 was greater than 100 µM in assay [1], greater than 100 µM in assay [2] and 5.34 µM in assay [4].

Regarding `COc1c(OCCCN(C)C)ccc2cc(NC(=O)c3ccc(O)c(CC=C(C)C)c3)c(=O)oc12`, the IC50 stood at 0.77 µM in assay [1], 3.26 µM in assay [2] and 9.24 µM in assay [3].

As to `COc1cccc(-c2cc(C(=O)Nc3cc4ccc(OC5CC(C)C[C@@H](O)[C@H]5O)c(OC)c4oc3=O)ccc2OC)c1` (some centres not stated), the 50% inhibitory concentration (IC50) in assay [1] came to 6.38 µM; in assay [2] it was 8.52 µM.

Take `CO[C@H]1[C@H](OC(=O)c2ccc(C)[nH]2)[C@H](O)[C@@H](Oc2ccc3c(O)c(NC(=O)c4c[nH]c(C(=O)Nc5c(O)c6ccc(O[C@H]7OC(C)(C)[C@@H](OC)[C@H](OC(=O)c8ccc(C)[nH]8)[C@@H]7O)c(C)c6oc5=O)c4C)c(=O)oc3c2C)OC1(C)C` [COUMERMYCIN A1]: the 50% inhibitory concentration (IC50) in assay [1] is 70 µM.

`CC(=O)Oc1ccc(C(=O)Nc2cc3ccc(OC4CCN(C)CC4)c(C)c3oc2=O)cc1CC=C(C)C` gave an IC50 in assay [3] of 2.12 µM.

For the molecule `COc1c(OCCCN(C)C)ccc2cc(NC(=O)c3ccc(OC(C)=O)c(CC=C(C)C)c3)c(=O)oc12`, the IC50 was found to be 0.78 µM in assay [1], 2.14 µM in assay [2] and 4.59 µM in assay [3].

As for `CC(C)=CCc1cc(C(=O)Nc2cc3ccc(OC4CCN(C)CC4)c(C)c3oc2=O)ccc1O`, it took 1.37 µM to reach half-maximal inhibition in assay [3] (IC50).

As for `CO[C@@H]1[C@@H](O)[C@@H](O)[C@H](Oc2ccc3cc(NC(=O)c4cc5ccccc5[nH]4)c(=O)oc3c2C)OC1(C)C`, in assay [1], the IC50 is 0.37 µM. This counts as sub-micromolar.

As to `CC(C)=CCc1cc(C(=O)Nc2cc3ccc(OCCCN(C)C)c(C)c3oc2=O)ccc1O`, half-maximal inhibition in assay [3] (IC50) required 1.81 µM.

For `COc1cccc(-c2cc(C(=O)Nc3cc4cc(OC)c(OCC(O)CO)c(C)c4oc3=O)ccc2OC)c1` (configuration not stated), the IC50 in assay [1] was 19.4 µM; in assay [2] it was 20.5 µM.

For the molecule `COc1cccc(-c2cc(C(=O)Nc3cc4ccc(O[C@H]5C[C@H](O)CCO5)c(OC)c4oc3=O)ccc2OC)c1`, the IC50 came out at 8.75 µM in assay [1], 95.8 µM in assay [2] and 11.5 µM in assay [4].

In the case of `COc1cccc(-c2cc(C(=O)Nc3cc4ccc(OC5CCC[C@@H](O)[C@H]5O)c(OC)c4oc3=O)ccc2OC)c1` (some centres not stated), the IC50 in assay [1] was found to be 7.44 µM; in assay [2] it was 5.46 µM.

Consider `COc1cccc(-c2cc(C(=O)Nc3cc4cc(OC)c(OC5CCC[C@@H](O)[C@H]5O)c(C)c4oc3=O)ccc2OC)c1` (some centres not stated), for which the results for the half-inhibitory concentration (IC50) in assay [1] and in assay [2] were 8.18 µM and 10.1 µM, respectively.

`COc1cccc(-c2cc(C(=O)Nc3cc4cc(OC)c(OC5CC(C)(C)C[C@@H](O)[C@H]5O)c(C)c4oc3=O)ccc2OC)c1` (some centres not stated): the half-maximal inhibitory concentration (IC50) in assay [1] and in assay [2] was greater than 100 µM in each case.

For `COc1c(OC2CCN(C)CC2)ccc2cc(NC(=O)c3ccc(OC(C)=O)c(CC=C(C)C)c3)c(=O)oc12`, the IC50 in assay [1] worked out at 1.07 µM; in assay [2], 1.64 µM; in assay [3], 3.98 µM.

Turning to `COc1cccc(-c2cc(C(=O)Nc3cc4ccc(OC5CC(C)(C)C[C@@H](O)[C@H]5O)c(OC)c4oc3=O)ccc2OC)c1` (some centres not stated), the IC50 in assay [1] came out at 3.45 µM; in assay [2], 1.56 µM.

On to `COc1cccc(-c2cc(C(=O)Nc3cc4cc(OC)c(OS(=O)(=O)c5ccc(C)cc5)c(C)c4oc3=O)ccc2OC)c1`, for which the IC50 in assay [1], in assay [2] and in assay [3] was greater than 100 µM throughout.

`CO[C@@H]1[C@@H](O)[C@@H](O)[C@H](Oc2ccc3cc(NC(=O)CCCCC(=O)Nc4cc5ccc(O[C@H]6OC(C)(C)[C@@H](OC)[C@H](O)[C@@H]6O)cc5oc4=O)c(=O)oc3c2C)OC1(C)C` had a half-inhibitory concentration (IC50) in assay [1] of 2 µM.

Consider `COc1cccc(-c2cc(C(=O)Nc3cc4cc(OC)c(OC5CC(C)C[C@@H](O)[C@H]5O)c(C)c4oc3=O)ccc2OC)c1` (some centres not stated), for which the half-maximal inhibitory concentration (IC50) in assay [1] and in assay [2] was greater than 100 µM in each case.

For orientation: IC50 means the midpoint of a concentration-inhibition curve. Read a high IC50 as weaker potency in that assay.
